Columns and labels:
Type in all cases: functional
SH-SY5Y [1] = assay: Cytotoxicity against human SH-SY5Y cells assessed as reduction in cell viability incubated for 48 hrs by MUH reagent based spectrophotometric analysis
SH-SY5Y [2] = assay: Cytotoxicity against human SH-SY5Y cells assessed as reduction in cell viability incubated for 72 hrs by MUH reagent based spectrophotometric analysis
Method in brief: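 SH-SY5Y in DMEM/10% FBS seeded 0.75 × 10⁴ cells/well, after 24 h treated with 0.1–100 μM for 24, 48 or 72 h. Washed, incubated with MUH 0.01 mg/mL in PBS 30 min at 37 °C in the dark; fluorescence ex 330/em 450 nm, normalized to untreated cells. IC50 by nonlinear regression, log(inhibitor) vs normalized response.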

SH-SY5Y [3] = assay: Cytotoxicity against human SH-SY5Y cells assessed as reduction in cell viability incubated for 24 hrs by MUH reagent based spectrophotometric analysis

| SMILES | IC50 (SH-SY5Y [1]) [µM] | IC50 (SH-SY5Y [2]) [µM] | IC50 (SH-SY5Y [3]) [µM] |
| --- | --- | --- | --- |
| O=C(NO)c1ccc(CNC2=CC(=O)c3ccccc3C2=O)cc1 | 8.67 | 7.74 | 39 |
| O=C(CS)NCCCCNC1=CC(=O)c2ccccc2C1=O | > 100 | > 100 | > 100 |
| O=C(CCCCCNC1=CC(=O)c2ccccc2C1=O)NO | 26.9 | 22.5 | 80 |
| CC1=C(NCc2ccc(C(=O)NO)cc2)C(=O)c2ccccc2C1=O | 19.8 | 14 | 39 |
| CC1=C(NCCCCCC(=O)NO)C(=O)c2ccccc2C1=O | 84.4 | 53 | 178 |
| Nc1ccccc1NC(=O)c1ccc(CNC2=CC(=O)c3ccccc3C2=O)cc1 | 8.53 | 4.42 | 59.5 |
